Values after ≈ are worked out from the molar mass of the structure shown. Non-standard residues stand in square brackets, D forms with d. Residues, ends and D or L forms follow the SMILES beside them. Aib = CC(C)(N)C(=O)O
Columns and labels:
[1] = tested on: RAW264.7; assay: Induction of [3H]cholesterol efflux in mouse RAW264.7 cells after 24 hrs by scintillation counting; format: functional, cell-based; conditions: Mus musculus, RAW264.7; read-out: EC50
Procedure, shortened: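 Cholesterol efflux from RAW macrophages; EC50 reported in µM as the mean of three experiments.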

[2] = Toxicity in human RBC assessed as hemolysis; format: cell-based, Erythrocyte; conditions: red blood cells (RBC)
Procedure, shortened: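 Red blood cell lysis assay; cytotoxicity reported as IC50 in µM.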

[3] = tested on: RAW264.7; assay: Cytotoxicity against mouse RAW264.7 cells after 24 hrs by MTT assay; format: cell-based; conditions: RAW264.7, 24 h
Procedure, shortened: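 RAW macrophage cytotoxicity examined at peptide concentrations up to 160 µM.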

[4] = tested on: Plasma; assay: Increase in pre-beta-HDL level in human plasma after 1 hr by ELISA; format: functional, cell-free
Procedure, shortened: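 Peptides were titrated into human plasma, with concentrations expressed in µg/ml, and pre-β-HDL was read out by ELISA using a pre-β antibody.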

[5] = tested on: Plasma; assay: Incorporation into HDL fraction in wild type mouse plasma at 0.25 mg/ml after 2 hrs by size exclusion chromatography analysis
[6] = tested on: RAW264.7; assay: Induction of [3H]cholesterol efflux in mouse RAW264.7 cells at 30 uM after 24 hrs by scintillation counting; format: functional, cell-based
[7] = tested on: RAW264.7; assay: Induction of [3H]cholesterol efflux in mouse RAW264.7 cells at 100 uM after 24 hrs by scintillation counting; format: functional, cell-based
[8] = Toxicity in human RBC assessed as minimum lytic concentration; format: cell-based; conditions: erythrocyte

Structure (SMILES)	IC50 [2]	IC50 [3]	MLC [8]	other results
C=CCCCCC[C@H](NC(=O)[C@H](CCC(=O)O)NC(=O)[C@H](CC(N)=O)NC(=O)[C@H](CC(C)C)NC(=O)[C@H](CCCCN)NC(=O)[C@H](CCC(=O)O)NC(=O)[C@H](CCCNC(=N)N)NC(=O)[C@@H](CCCCC=C)NC(=O)[C@H](CCC(=O)O)NC(=O)[C@H](CC(=O)O)NC(=O)[C@H](CC(C)C)NC(=O)[C@@H](NC(=O)[C@@H]1CCCN1)C(C)C)C(=O)N[C@@H](CC(C)C)C(=O)N[C@@H](CCC(=O)O)C(=O)N[C@@H](C)C(=O)N[C@@H](CC(C)C)C(=O)N[C@@H](CCCCN)C(=O)N[C@@H](CCC(N)=O)C(=O)N[C@@H](CCCCN)C(=O)N[C@@H](CC(C)C)C(=O)N[C@@H](CCCCN)C(=O)O	> 160 µM	> 160 µM	–	EC50 [1]: 0.8 µM; IC50 [4]: Active; IC50 [5]: Active
C=CCCC[C@H](NC(=O)[C@H](CCC(=O)O)NC(=O)[C@H](CC(N)=O)NC(=O)[C@H](CC(C)C)NC(=O)[C@H](CCCC=C)NC(=O)[C@H](CCC(=O)O)NC(=O)[C@H](CCCNC(=N)N)NC(=O)[C@H](Cc1ccccc1)NC(=O)[C@H](CCC(=O)O)NC(=O)[C@H](CC(=O)O)NC(=O)[C@H](CC(C)C)NC(=O)[C@@H](NC(=O)[C@@H]1CCCN1)C(C)C)C(=O)N[C@@H](CC(C)C)C(=O)N[C@@H](CCC(=O)O)C(=O)N[C@@H](C)C(=O)N[C@@H](CC(C)C)C(=O)N[C@@H](CCCCN)C(=O)N[C@@H](CCC(N)=O)C(=O)N[C@@H](CCCCN)C(=O)N[C@@H](CC(C)C)C(=O)N[C@@H](CCCCN)C(=O)O	> 160 µM	> 160 µM	–	cholesterol efflux [6]: 7%
CC(C)C[C@H](NC(=O)[C@H](C)NC(=O)[C@H](CCC(=O)O)NC(=O)[C@H](CC(C)C)NC(=O)C(C)(C)NC(=O)[C@H](CCC(=O)O)NC(=O)[C@H](CC(N)=O)NC(=O)[C@H](CC(C)C)NC(=O)[C@H](CCCCN)NC(=O)[C@H](CCC(=O)O)NC(=O)[C@H](CCCNC(=N)N)NC(=O)[C@H](Cc1ccccc1)NC(=O)[C@H](CCC(=O)O)NC(=O)[C@H](CC(=O)O)NC(=O)[C@H](CC(C)C)NC(=O)[C@@H](NC(=O)[C@@H]1CCCN1)C(C)C)C(=O)N[C@@H](CCCCN)C(=O)N[C@@H](CCC(N)=O)C(=O)N[C@@H](CCCCN)C(=O)N[C@@H](CC(C)C)C(=O)N[C@@H](CCCCN)C(=O)O (H-PVLDEFREKLNE[Aib]LEALKQKLK-OH)	> 160 µM	> 160 µM	–	cholesterol efflux [7]: 6%
C[C@@H]1[C@H](O)[C@@H](C)/C=C/C=C/C=C/C=C/C=C/C=C/C=C/[C@H](O[C@@H]2O[C@H](C)[C@@H](O)[C@H](N)[C@@H]2O)C[C@@H]2O[C@](O)(C[C@@H](O)C[C@@H](O)[C@H](O)CC[C@@H](O)C[C@@H](O)CC(=O)O[C@H]1C)C[C@H](O)[C@H]2C(=O)O [AMPHOTERICIN B]	–	–	2 µg/mL (≈ 2.16 µM)	–
O=C(N[C@H](CO)[C@H](O)c1ccc([N+](=O)[O-])cc1)C(Cl)Cl [CHLORAMPHENICOL]	–	–	> 64 µg/mL	–

From ChEMBL document CHEMBL1153146, “Novel potent apoA-I peptide mimetics that stimulate cholesterol efflux and pre-beta particle formation in vitro” (Bioorg Med Chem Lett, 2010)
